Holding throughout (format): functional
The test system of assay [1] is Ureaplasma parvum. In words: Antimicrobial activity against Ureaplasma parvum SV6 isolate HPA23 after 48 hrs by modified broth microdilution technique. To be noted: SV6 isolate HPA23, 48 h. The method, boiled down:
(§1)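 Full-plate broth microdilution in ureaplasma selective medium (10% porcine serum, urea, phenol red, starting pH 6.65). A doubling-dilution antibiotic gradient from 64 to 0.0625 mg/liter is run, with an antibiotic-free column. An overnight culture of unknown CCU is added 1:10, then titrated 10-fold at right angles. Plates are sealed and held 48 h at 37°C. The MIC is the lowest concentration preventing colour change, read at 10⁴ CCU relative to the antibiotic-free control.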

Assay [2] has as its system Ureaplasma parvum. In words: Antimicrobial activity against Ureaplasma parvum SV1 isolate UHWO10 after 48 hrs by modified broth microdilution technique. The following applies: SV1 isolate UHWO10, 48 h. The method, boiled down:
as §1

Assay [3] concerns Ureaplasma parvum. The assay can be described thus: Antimicrobial activity against Ureaplasma parvum isolate UHWP2 after 48 hrs by modified broth microdilution technique. The following applies: isolate UHWP2, 48 h. Summed up: as §1
For assay [4], the system named is Ureaplasma parvum. The assay can be described thus: Antimicrobial activity against Ureaplasma parvum isolate UHWJM after 48 hrs by modified broth microdilution technique. Summed up:
as §1

Assay [5] concerns Ureaplasma parvum. In words: Antimicrobial activity against Ureaplasma parvum SV9 containing tetM gene. The method, boiled down: as §1
For assay [6], the system named is Ureaplasma parvum. The assay can be described thus: Antimicrobial activity against Ureaplasma parvum SV14 isolate HPA32 after 48 hrs by modified broth microdilution technique. The following applies: SV14 isolate HPA32, 48 h. The method, boiled down:
as §1

In assay [7] the test system is Ureaplasma parvum. The assay can be described thus: Antimicrobial activity against Ureaplasma parvum SV1 isolate HPA18 after 48 hrs by modified broth microdilution technique. To be noted: SV1 isolate HPA18, 48 h. The method, boiled down: as §1
In assay [8] the test system is Ureaplasma urealyticum. In words: Antimicrobial activity against Ureaplasma urealyticum isolate HPA6 after 48 hrs by modified broth microdilution technique. The following applies: isolate HPA6, 48 h. Summed up:
as §1

The test system of assay [9] is Ureaplasma urealyticum. The assay can be described thus: Antimicrobial activity against Ureaplasma urealyticum isolate HPA20 after 48 hrs by modified broth microdilution technique. The following applies: isolate HPA20, 48 h. The method, boiled down: as §1
In assay [10] the test system is Ureaplasma urealyticum. In words: Antimicrobial activity against Ureaplasma urealyticum isolate HPA12 after 48 hrs by modified broth microdilution technique. The following applies: isolate HPA12, 48 h. Summed up:
as §1

Assay [11] relates to Ureaplasma urealyticum. In words: Antimicrobial activity against Ureaplasma urealyticum isolate HPA3 after 48 hrs by modified broth microdilution technique. To be noted: isolate HPA3, 48 h. The method, boiled down: as §1
Assay [12] concerns Ureaplasma parvum. In words: Antimicrobial activity against Ureaplasma parvum SV1 isolate UHWQ3 after 48 hrs by modified broth microdilution technique. To be noted: SV1 isolate UHWQ3, 48 h. Summed up:
as §1

The test system of assay [13] is Ureaplasma urealyticum. In words: Antimicrobial activity against Ureaplasma urealyticum isolate HPA17 after 48 hrs by modified broth microdilution technique. The following applies: isolate HPA17, 48 h. The method, boiled down:
as §1

Values after ≈ are worked out from the molar mass of the structure shown. A value given as a limit tells only on which side of the number the result lay.

`CN(C)[C@@H]1C(O)=C(C(N)=O)C(=O)[C@@]2(O)C(O)=C3C(=O)c4c(O)cccc4[C@@](C)(O)[C@H]3C[C@@H]12` [TETRACYCLINE]: the MIC is 64 µg/mL (≈ 144 µM) in assay [1]; 1 µg/mL (≈ 2.25 µM) in assay [2]; 2 µg/mL (≈ 4.5 µM) in [3]; 2 µg/mL (≈ 4.5 µM) in [4]; > 64 µg/mL in assay [5]; 1 µg/mL (≈ 2.25 µM) in [6]. Also, the MIC was determined as 2 µg/mL (≈ 4.5 µM) in assay [7]; 2 µg/mL (≈ 4.5 µM) in [8]; 2 µg/mL (≈ 4.5 µM) in [9]; 2 µg/mL (≈ 4.5 µM) in assay [10]; 2 µg/mL (≈ 4.5 µM) in assay [11]; 1 µg/mL (≈ 2.25 µM) in [12]. For the same molecule, the MIC in [13] was 1 µg/mL (≈ 2.25 µM).

For `CC[C@H]1OC(=O)[C@H](C)[C@@H](O[C@H]2C[C@@](C)(OC)[C@@H](O)[C@H](C)O2)[C@H](C)[C@@H](O[C@@H]2O[C@H](C)C[C@H](N(C)C)[C@H]2O)[C@](C)(O)C[C@@H](C)C(=O)[C@H](C)[C@@H](O)[C@]1(C)O` [ERYTHROMYCIN], the MIC in assay [1] was 4 µg/mL (≈ 5.45 µM); in [2] it was > 64 µg/mL; in assay [3] it was 4 µg/mL (≈ 5.45 µM); in assay [4], 4 µg/mL (≈ 5.45 µM); in assay [5], 4 µg/mL (≈ 5.45 µM); in assay [6], 8 µg/mL (≈ 10.9 µM). Also, the minimum inhibitory concentration (MIC) in assay [7] is 4 µg/mL (≈ 5.45 µM); in assay [8], 8 µg/mL (≈ 10.9 µM); in assay [9] it was 8 µg/mL (≈ 10.9 µM); in [10], 8 µg/mL (≈ 10.9 µM); in assay [11], 4 µg/mL (≈ 5.45 µM); in [12], 4 µg/mL (≈ 5.45 µM). It took 8 µg/mL (≈ 10.9 µM) to inhibit growth in assay [13] (MIC).

As for `C[C@H]1c2cccc(O)c2C(=O)C2=C(O)[C@]3(O)C(=O)C(C(N)=O)=C(O)[C@@H](N(C)C)[C@@H]3[C@@H](O)[C@@H]21.O` [DOXYCYCLINE], the MIC in assay [1] was determined as 16 µg/mL; in assay [2] it was 0.25 µg/mL; in assay [3], 0.5 µg/mL; in assay [4], 0.5 µg/mL; in assay [5], 64 µg/mL; in [6], 0.25 µg/mL. For the same molecule, the MIC is 0.25 µg/mL in assay [7]; 0.5 µg/mL in assay [8]; 0.5 µg/mL in assay [9]; 0.5 µg/mL in assay [10]; 0.5 µg/mL in assay [11]; 0.25 µg/mL in assay [12]. The molecule also registered an MIC in [13] of 0.25 µg/mL.

`CC[C@H]1OC(=O)[C@H](C)[C@@H](O[C@H]2C[C@@](C)(OC)[C@@H](O)[C@H](C)O2)[C@H](C)[C@@H](O[C@@H]2O[C@H](C)C[C@H](N(C)C)[C@H]2O)[C@](C)(O)C[C@@H](C)CN(C)[C@H](C)[C@@H](O)[C@]1(C)O` [AZITHROMYCIN]: the MIC in assay [1] is < 0.25 µg/mL; in [2], 2 µg/mL (≈ 2.67 µM); in [3] it was < 0.25 µg/mL; in assay [4] it was < 0.25 µg/mL; in assay [6], < 0.25 µg/mL; in [7], < 0.25 µg/mL. Moreover, the MIC in assay [8] is < 0.25 µg/mL; in [9] it was < 0.25 µg/mL; in assay [10], < 0.25 µg/mL; in assay [11] it was 0.5 µg/mL (≈ 0.668 µM); in assay [12], < 0.25 µg/mL; in [13], 0.5 µg/mL (≈ 0.668 µM).

As for `CC[C@H]1OC(=O)[C@H](C)[C@@H](O[C@H]2C[C@@](C)(OC)[C@@H](O)[C@H](C)O2)[C@H](C)[C@@H](O[C@@H]2O[C@H](C)C[C@H](N(C)C)[C@H]2O)[C@](C)(OC)C[C@@H](C)C(=O)[C@H](C)[C@@H](O)[C@]1(C)O` [CLARITHROMYCIN], the MIC in [1] was < 0.125 µg/mL; in assay [2], 4 µg/mL (≈ 5.35 µM); in assay [3], < 0.125 µg/mL; in assay [4], < 0.125 µg/mL; in assay [6], < 0.125 µg/mL; in assay [7] it was < 0.125 µg/mL. Moreover, the minimal inhibitory concentration (MIC) in assay [8], in [9], in assay [10], in assay [11], in assay [12] and in [13] was < 0.125 µg/mL in each case.

As to `O=C(O)c1cn(C2CC2)c2cc(N3CCNCC3)c(F)cc2c1=O` [CIPROFLOXACIN], the MIC in assay [1] is < 2 µg/mL; in [2], 4 µg/mL (≈ 12.1 µM); in assay [3], 4 µg/mL (≈ 12.1 µM); in assay [4] it was 4 µg/mL (≈ 12.1 µM); in assay [6] it was < 2 µg/mL; in [7], 8 µg/mL (≈ 24.1 µM). For the same molecule, the MIC in assay [8], in assay [9], in assay [10], in assay [11], in assay [12] and in assay [13] was 4 µg/mL (≈ 12.1 µM) in each case.

(Values after ChEMBL document CHEMBL1649200, “Concurrent titration and determination of antibiotic resistance in ureaplasma species with identification of novel point mutations in genes associated with resistance” (2009).)
